Data on nine molecules can be found in ChEMBL document CHEMBL1772954, “Antifungal, cytotoxic and SAR studies of a series of N-alkyl, N-aryl and N-alkylphenyl-1,4-pyrrolediones and related compounds” (Bioorg Med Chem, 2011).

Holding throughout (assay type): functional
In one assay the test system is Candida tropicalis. Briefly: Antifungal activity against Candida tropicalis C 131 2000. In short, it runs like this: (§1)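 CLSI M27-A3 broth microdilution in RPMI-1640 buffered to pH 7.0 with MOPS. Inoculum 1-5 × 10^3 CFU/mL. Compound twofold dilutions from 250 to 0.24 µg/ml, final DMSO <1%. Incubated at 35 °C in a moist, dark chamber and read at 48 h. MIC is the lowest concentration giving total growth inhibition. For MFC, 5 µL from clear wells was plated in duplicate on SDA; MFC is the lowest concentration with no growth.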

The next assay deals with Saccharomyces cerevisiae. The assay can be described thus: Antifungal activity against Saccharomyces cerevisiae ATCC 9763. An outline of the steps: as §1
Assay [1] relates to Trichophyton mentagrophytes. Briefly: Antifungal activity against Trichophyton mentagrophytes ATCC 9972. An outline of the steps: (§2)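 Dermatophytes tested by CLSI M38-A2 microdilution in MOPS-buffered RPMI-1640 at pH 7.0. Inoculum 1-5 × 10^3 CFU/mL; compounds 250 to 0.24 µg/ml in twofold steps, final DMSO <1%. Incubated at 28 °C in a moist, dark chamber and read according to control growth. MIC is the lowest concentration with complete inhibition. MFC is the lowest concentration with no growth after duplicate subculture on SDA.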

Another assay has as its system Nannizzia gypsea. The assay can be described thus: Antifungal activity against Microsporum gypseum C 115 2000. In short, it runs like this: as §2
A further assay concerns Candida albicans. The assay can be described thus: Antifungal activity against Candida albicans ATCC 10213. An outline of the steps:
as §1

The test system of another assay is Cryptococcus neoformans. The assay can be described thus: Antifungal activity against Cryptococcus neoformans ATCC 32264. In short, it runs like this: as §1
Another assay relates to Aspergillus fumigatus. Briefly: Antifungal activity against Aspergillus fumigatus ATCC 26934. An outline of the steps: (§3)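 Broth microdilution per CLSI M38-A2 in RPMI-1640 with MOPS at pH 7.0. Inoculum 1-5 × 10^3 CFU/mL, with twofold compound dilutions spanning 250-0.24 µg/ml (final DMSO <1%). Plates incubated at 35 °C, moist and dark, and read when the control fungus had grown. MIC is total growth inhibition. MFC comes from subculturing clear wells in duplicate onto SDA.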

Another assay concerns Aspergillus niger. Briefly: Antifungal activity against Aspergillus niger ATCC 9029. An outline of the steps: as §3
Another assay deals with Aspergillus flavus. Briefly: Antifungal activity against Aspergillus flavus ATCC 9170. In short, it runs like this:
as §3

For another assay, the system named is Trichophyton rubrum. The assay can be described thus: Antifungal activity against Trichophyton rubrum C 113 2000. In short, it runs like this: as §2

The structures appear in SMILES notation. ≈ marks a conversion by molar mass, not a printed value. Bounds are passed on as bounds.

As for `O=C1C(c2ccccc2)=C(c2ccccc2)C(=O)N1CCCCc1ccccc1`, the MFC (with Candida tropicalis; with Saccharomyces cerevisiae; in [1]; in the assay with Nannizzia gypsea; against Candida albicans; in the assay with Cryptococcus neoformans) was over 250 µg/mL throughout. In addition, the MFC against Aspergillus fumigatus, against Aspergillus niger, in the assay on Aspergillus flavus and against Trichophyton rubrum was over 250 µg/mL throughout. The MIC (in the assay on Candida tropicalis; against Saccharomyces cerevisiae; in assay [1]; against Nannizzia gypsea; against Candida albicans; against Cryptococcus neoformans) was over 250 µg/mL throughout. In addition, the MIC in the assay with Aspergillus fumigatus, against Aspergillus niger, in the assay with Aspergillus flavus and against Trichophyton rubrum was over 250 µg/mL each time.
For the molecule `O=C1CCC(=O)N1CCc1ccccc1`, the MFC (with Candida tropicalis; in the assay on Saccharomyces cerevisiae; in [1]; against Nannizzia gypsea; in the assay with Candida albicans; against Cryptococcus neoformans) was over 250 µg/mL each time. In addition, the MFC in the assay with Aspergillus fumigatus, against Aspergillus niger, in the assay with Aspergillus flavus and against Trichophyton rubrum was over 250 µg/mL in each case. The MIC (against Candida tropicalis; in the assay on Saccharomyces cerevisiae; in assay [1]; against Nannizzia gypsea; against Candida albicans; with Cryptococcus neoformans) was over 250 µg/mL throughout. Further, the MIC against Aspergillus fumigatus, with Aspergillus niger, with Aspergillus flavus and against Trichophyton rubrum was over 250 µg/mL in each case.
`O=C(O)/C=C\C(=O)NCCCc1ccccc1`: the MFC (against Candida tropicalis; against Saccharomyces cerevisiae; in assay [1]; with Nannizzia gypsea; against Candida albicans; in the assay on Cryptococcus neoformans) was over 250 µg/mL throughout. The MFC against Aspergillus fumigatus, against Aspergillus niger, against Aspergillus flavus and with Trichophyton rubrum was over 250 µg/mL each time. Besides, the MIC in the assay with Candida tropicalis is over 250 µg/mL; in the assay with Saccharomyces cerevisiae it was over 250 µg/mL; in assay [1], over 250 µg/mL; in the assay on Nannizzia gypsea, 250 µg/mL (≈ 1070 µM); with Cryptococcus neoformans, over 250 µg/mL; with Aspergillus fumigatus, over 250 µg/mL. The MIC against Aspergillus niger is over 250 µg/mL; with Aspergillus flavus, over 250 µg/mL; in the assay on Trichophyton rubrum, 250 µg/mL (≈ 1070 µM).
Consider `O=C(O)/C=C\C(=O)Nc1ccccc1`, for which the MFC (in the assay on Candida tropicalis; against Saccharomyces cerevisiae; in assay [1]; with Nannizzia gypsea; against Candida albicans; with Cryptococcus neoformans) was over 250 µg/mL throughout. Moreover, the MFC with Aspergillus fumigatus was over 250 µg/mL; in the assay with Aspergillus niger it was over 250 µg/mL; with Aspergillus flavus, over 250 µg/mL; against Trichophyton rubrum, 250 µg/mL (≈ 1310 µM). In addition, the MIC is over 250 µg/mL against Candida tropicalis; 125 µg/mL (≈ 654 µM) against Saccharomyces cerevisiae; 250 µg/mL (≈ 1310 µM) in [1]; 125 µg/mL (≈ 654 µM) in the assay with Nannizzia gypsea; over 250 µg/mL against Cryptococcus neoformans; over 250 µg/mL against Aspergillus fumigatus. Also, the results for the MIC with Aspergillus niger, in the assay with Aspergillus flavus and with Trichophyton rubrum were over 250 µg/mL, over 250 µg/mL and 62.5 µg/mL (≈ 327 µM), respectively.
Turning to `O=C(O)/C=C\C(=O)NCCCCc1ccccc1`, the MFC (against Candida tropicalis; in the assay on Saccharomyces cerevisiae; in assay [1]; against Nannizzia gypsea; against Candida albicans; against Cryptococcus neoformans) was over 250 µg/mL each time. Moreover, the MFC in the assay with Aspergillus fumigatus, in the assay on Aspergillus niger, with Aspergillus flavus and in the assay with Trichophyton rubrum was over 250 µg/mL in each case. Moreover, the MIC (with Candida tropicalis; against Saccharomyces cerevisiae; in [1]; in the assay on Nannizzia gypsea; in the assay on Cryptococcus neoformans; against Aspergillus fumigatus) was over 250 µg/mL throughout. Further, the MIC against Aspergillus niger, against Aspergillus flavus and in the assay with Trichophyton rubrum was over 250 µg/mL in each case.
`O=C1CCC(=O)N1Cc1ccccc1`: the MFC (with Candida tropicalis; against Saccharomyces cerevisiae; in [1]; in the assay on Nannizzia gypsea; in the assay with Candida albicans; in the assay with Cryptococcus neoformans) was over 250 µg/mL each time. Further, the MFC in the assay with Aspergillus fumigatus, against Aspergillus niger, in the assay on Aspergillus flavus and against Trichophyton rubrum was over 250 µg/mL each time. The MIC (in the assay on Candida tropicalis; in the assay on Saccharomyces cerevisiae; in assay [1]; against Nannizzia gypsea; in the assay on Candida albicans; in the assay with Cryptococcus neoformans) was over 250 µg/mL throughout. Further, the MIC against Aspergillus fumigatus, in the assay on Aspergillus niger, in the assay with Aspergillus flavus and with Trichophyton rubrum was over 250 µg/mL throughout.
On to `O=C(O)/C=C\C(=O)NCc1ccccc1`, for which the MFC (in the assay on Candida tropicalis; against Saccharomyces cerevisiae; in assay [1]; against Nannizzia gypsea; in the assay on Candida albicans; against Cryptococcus neoformans) was over 250 µg/mL each time. For the same molecule, the MFC against Aspergillus fumigatus, against Aspergillus niger, against Aspergillus flavus and in the assay with Trichophyton rubrum was over 250 µg/mL in each case. For the same molecule, the MIC in the assay on Candida tropicalis is over 250 µg/mL; against Saccharomyces cerevisiae, 250 µg/mL (≈ 1220 µM); in assay [1], over 250 µg/mL; against Nannizzia gypsea, over 250 µg/mL; in the assay on Cryptococcus neoformans, over 250 µg/mL; against Aspergillus fumigatus it was over 250 µg/mL. The MIC in the assay on Aspergillus niger, in the assay on Aspergillus flavus and against Trichophyton rubrum was over 250 µg/mL throughout.
Regarding `O=C(O)/C=C\C(=O)NCCc1ccccc1`, the MFC (with Candida tropicalis; against Saccharomyces cerevisiae; in [1]; with Nannizzia gypsea; in the assay on Candida albicans; in the assay with Cryptococcus neoformans) was over 250 µg/mL throughout. Further, the MFC against Aspergillus fumigatus, against Aspergillus niger, against Aspergillus flavus and against Trichophyton rubrum was over 250 µg/mL each time. The MIC against Candida tropicalis is over 250 µg/mL; in the assay on Saccharomyces cerevisiae, over 250 µg/mL; in [1], over 250 µg/mL; in the assay with Nannizzia gypsea it was 250 µg/mL (≈ 1140 µM); with Cryptococcus neoformans it was over 250 µg/mL; against Aspergillus fumigatus, over 250 µg/mL. For the same molecule, the values for the MIC in the assay with Aspergillus niger, in the assay with Aspergillus flavus and against Trichophyton rubrum were over 250 µg/mL, over 250 µg/mL and 250 µg/mL (≈ 1140 µM), respectively.
In the case of `O=C1CCC(=O)N1c1ccccc1`, the MFC (in the assay on Candida tropicalis; in the assay with Saccharomyces cerevisiae; in assay [1]; in the assay on Nannizzia gypsea; with Candida albicans; against Cryptococcus neoformans) was over 250 µg/mL each time. Also, the MFC with Aspergillus fumigatus, in the assay with Aspergillus niger, against Aspergillus flavus and with Trichophyton rubrum was over 250 µg/mL each time. In addition, the MIC (in the assay with Candida tropicalis; in the assay with Saccharomyces cerevisiae; in [1]; against Nannizzia gypsea; against Candida albicans; against Cryptococcus neoformans) was over 250 µg/mL throughout. Besides, the MIC with Aspergillus fumigatus, in the assay with Aspergillus niger, against Aspergillus flavus and in the assay on Trichophyton rubrum was over 250 µg/mL in each case.
